Test results published in ChEMBL document CHEMBL1156500, “Characterization of the metabolic activation of hepatitis C virus nucleoside inhibitor beta-D-2'-Deoxy-2'-fluoro-2'-C-methylcytidine (PSI-6130) and identification of a novel active 5'-triphosphate species” (J Biol Chem, 2007).
pIC50: −log10 of the molar value.

Tests used:
Hepatocyte [1] = test: Drug uptake in human hepatocyte at 50 uM after 24 hrs assessed as 4-amino-1-((2R,3R,4R,5R)-3-fluoro-4-hydroxy-5-(hydroxymethyl)-3-methyl-tetrahydrofuran-2-yl)pyrimidin-2(1H)-one tri phosphate level per 10^6 cells; type: ADME, cell-based; conditions: hepatocytes
In short: (§1)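 Primary human hepatocytes from 3 donors were plated on collagen and recovered for ≥18 h. They were exposed for 24 h, in duplicate, to 0–250 μM drug: 3H-labelled material diluted with unlabelled compound. Total intracellular radioactivity and individual phosphates were measured in methanol extracts by SAX HPLC with radiometric detection. Results are pmol/10^6 cells, mean ± S.D.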

Hepatocyte [2] = test: Drug uptake in human hepatocyte at 2 uM after 6 hrs assessed per 10^6 cells; type: ADME, cell-based; conditions: hepatocytes
In short: (§2)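 Primary human hepatocytes from 4 donors were plated at 1.5 million cells/well on collagen and recovered for ≥18 h. They were dosed with 3H-labelled drug at 2 μM (10 μCi/ml) for 1–72 h, in duplicate, at 37°C. Cold 60% methanol extracts were run on SAX ion-exchange HPLC with radiometric detection and compared with reference standards. Results are pmol/10^6 cells, mean ± S.D.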

Hepatocyte [3] = test: Drug uptake in human hepatocyte at 2 uM after 48 hrs assessed as 4-amino-1-((2R,3R,4R,5R)-3-fluoro-4-hydroxy-5-(hydroxymethyl)-3-methyl-tetrahydrofuran-2-yl)pyrimitrin-2(1H)-one tri phosphate level per 10^6 cells; type: ADME, cell-based; conditions: hepatocytes; in short: as §2
Hepatocyte [4] = test: Drug uptake in human hepatocyte at 25 uM after 24 hrs assessed per 10^6 cells; type: ADME, cell-based; conditions: hepatocytes; in short: as §1
Hepatocyte [5] = test: Drug uptake in human hepatocyte at 250 uM after 24 hrs assessed as 4-amino-1-((2R,3R,4R,5R)-3-fluoro-4-hydroxy-5-(hydroxymethyl)-3-methyl-tetrahydrofuran-2-yl)pyrimidin-2(1H)-one di phosphate level per 10^6 cells; type: ADME, cell-based; conditions: hepatocytes; in short: as §1
Hepatocyte [6] = test: Drug uptake in human hepatocyte at 2 uM after 16 hrs assessed per 10^6 cells; type: ADME, cell-based; conditions: hepatocytes; in short: as §2
Hepatocyte [7] = test: Drug uptake in human hepatocyte at 50 uM after 24 hrs assessed as 1-((2R,3R,4R,5R)-3-fluoro-4-hydroxy-5-(hydroxymethyl)-3-methyl-tetrahydrofuran-2-yl)pyrimidine-2,4(1H,3H)-dione tri phosphate level per 10^6 cells; type: ADME, cell-based; conditions: hepatocytes; in short: as §1
Hepatocyte [8] = test: Drug uptake in human hepatocyte at 100 uM after 24 hrs assessed as 1-((2R,3R,4R,5R)-3-fluoro-4-hydroxy-5-(hydroxymethyl)-3-methyl-tetrahydrofuran-2-yl)pyrimidine-2,4(1H,3H)-dione tri phosphate level per 10^6 cells; type: ADME, cell-based; conditions: hepatocytes; in short: as §1
Hepatocyte [9] = test: Drug uptake in human hepatocyte at 50 uM after 24 hrs assessed as 1-((2R,3R,4R,5R)-3-fluoro-4-hydroxy-5-(hydroxymethyl)-3-methyl-tetrahydrofuran-2-yl)pyrimidine-2,4(1H,3H)-dione di phosphate level per 10^6 cells; type: ADME, cell-based; conditions: hepatocytes; in short: as §1
Hepatocyte [10] = test: Drug uptake in human hepatocyte at 25 uM after 24 hrs assessed as 4-amino-1-((2R,3R,4R,5R)-3-fluoro-4-hydroxy-5-(hydroxymethyl)-3-methyl-tetrahydrofuran-2-yl)pyrimidin-2(1H)-one di phosphate level per 10^6 cells; type: ADME, cell-based; conditions: hepatocytes; in short: as §1
Hepatocyte [11] = test: Drug uptake in human hepatocyte at 2 uM after 16 hrs assessed as 4-amino-1-((2R,3R,4R,5R)-3-fluoro-4-hydroxy-5-(hydroxymethyl)-3-methyl-tetrahydrofuran-2-yl)[…]-2(1H)-one tri phosphate level per 10^6 cells; type: ADME, cell-based; conditions: hepatocytes; in short: as §2
Hepatocyte [12] = test: Drug uptake in human hepatocyte at 2 uM after 6 hrs assessed as 1-((2R,3R,4R,5R)-3-fluoro-4-hydroxy-5-(hydroxymethyl)-3-methyl-tetrahydrofuran-2-yl)pyrimitrine-2,4(1H,3H)-trione tri phosphate level per 10^6 cells; type: ADME, cell-based; conditions: hepatocytes; in short: as §2
Hepatocyte [13] = test: Drug uptake in human hepatocyte at 2 uM after 16 hrs assessed as 1-((2R,3R,4R,5R)-3-fluoro-4-hydroxy-5-(hydroxymethyl)-3-methyl-tetrahydrofuran-2-yl)pyrimitrine-2,4(1H,3H)-trione tri phosphate level per 10^6 cells; type: ADME, cell-based; conditions: hepatocytes; in short: as §2
Hepatocyte [14] = test: Drug uptake in human hepatocyte at 2 uM after 24 hrs assessed as 1-((2R,3R,4R,5R)-3-fluoro-4-hydroxy-5-(hydroxymethyl)-3-methyl-tetrahydrofuran-2-yl)pyrimidine-2,4(1H,3H)-dione di phosphate level per 10^6 cells; type: ADME, cell-based; conditions: hepatocytes; in short: as §1
Hepatocyte [15] = test: Drug uptake in human hepatocyte at 2 uM after 24 hrs assessed as 1-((2R,3R,4R,5R)-3-fluoro-4-hydroxy-5-(hydroxymethyl)-3-methyl-tetrahydrofuran-2-yl)pyrimidine-2,4(1H,3H)-dione tri phosphate level per 10^6 cells; type: ADME, cell-based; conditions: hepatocytes; in short: as §1
Hepatocyte [16] = test: Drug uptake in human hepatocyte at 100 uM after 24 hrs assessed as 4-amino-1-((2R,3R,4R,5R)-3-fluoro-4-hydroxy-5-(hydroxymethyl)-3-methyl-tetrahydrofuran-2-yl)pyrimidin-2(1H)-one di phosphate level per 10^6 cells; type: ADME, cell-based; conditions: hepatocytes; in short: as §1
Hepatocyte [17] = test: Drug uptake in human hepatocyte at 100 uM after 24 hrs assessed as 1-((2R,3R,4R,5R)-3-fluoro-4-hydroxy-5-(hydroxymethyl)-3-methyl-tetrahydrofuran-2-yl)pyrimidine-2,4(1H,3H)-dione di phosphate level per 10^6 cells; type: ADME, cell-based; conditions: hepatocytes; in short: as §1
Hepatocyte [18] = test: Drug uptake in human hepatocyte at 250 uM after 24 hrs assessed as 1-((2R,3R,4R,5R)-3-fluoro-4-hydroxy-5-(hydroxymethyl)-3-methyl-tetrahydrofuran-2-yl)pyrimidine-2,4(1H,3H)-dione tri phosphate level per 10^6 cells; type: ADME, cell-based; conditions: hepatocytes; in short: as §1
Hepatocyte [19] = test: Drug uptake in human hepatocyte at 250 uM after 24 hrs assessed as 4-amino-1-((2R,3R,4R,5R)-3-fluoro-4-hydroxy-5-(hydroxymethyl)-3-methyl-tetrahydrofuran-2-yl)pyrimidin-2(1H)-one tri phosphate level per 10^6 cells; type: ADME, cell-based; conditions: hepatocytes; in short: as §1
Hepatocyte [20] = test: Drug uptake in human hepatocyte at 10 uM after 24 hrs assessed as 4-amino-1-((2R,3R,4R,5R)-3-fluoro-4-hydroxy-5-(hydroxymethyl)-3-methyl-tetrahydrofuran-2-yl)pyrimidin-2(1H)-one tri phosphate level per 10^6 cells; type: ADME, cell-based; conditions: hepatocytes; in short: as §1
Hepatocyte [21] = test: Drug uptake in human hepatocyte at 2 uM after 72 hrs assessed per 10^6 cells; type: ADME, cell-based; conditions: hepatocytes; in short: as §2
Hepatitis C virus = test: Antiviral activity against HCV 1b Con1 in 2209-23 cells after 72 hrs by luciferase based replicon assay; type: functional, organism-based, Hepacivirus hominis; conditions: genotype 1b Con 1, 2209-23, 72 h
In short: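 Huh7-derived 2209-23 cells carrying a bicistronic genotype 1b Con1 subgenomic HCV replicon with a Renilla luciferase reporter of RNA replication. Cells were exposed to compound for 72 h, and dose-dependent reduction of luciferase activity was measured to give IC50.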

Hepatocyte [22] = test: Drug uptake in human hepatocyte at 2 uM after 48 hrs assessed as 1-((2R,3R,4R,5R)-3-fluoro-4-hydroxy-5-(hydroxymethyl)-3-methyl-tetrahydrofuran-2-yl)pyrimitrine-2,4(1H,3H)-trione tri phosphate level per 10^6 cells; type: ADME, cell-based; conditions: hepatocytes; in short: as §2
Hepatocyte [23] = test: Drug uptake in human hepatocyte at 100 uM after 24 hrs assessed as 4-amino-1-((2R,3R,4R,5R)-3-fluoro-4-hydroxy-5-(hydroxymethyl)-3-methyl-tetrahydrofuran-2-yl)pyrimidin-2(1H)-one tri phosphate level per 10^6 cells; type: ADME, cell-based; conditions: hepatocytes; in short: as §1

Q: Which results are given for `C[C@@]1(F)[C@H](O)[C@@H](CO)O[C@H]1n1ccc(N)nc1=O`?
A: Drug uptake (Hepatocyte [1]): 18.7 pmol; Drug uptake (Hepatocyte [2]): 32.9 pmol; Drug uptake (Hepatocyte [3]): 1.3 pmol; Drug uptake (Hepatocyte [4]): 439.1 pmol; Drug uptake (Hepatocyte [5]): 19.6 pmol; Drug uptake (Hepatocyte [6]): 34.4 pmol; Drug uptake (Hepatocyte [7]): 34.9 pmol; Drug uptake (Hepatocyte [8]): 71.2 pmol; Drug uptake (Hepatocyte [9]): 20.3 pmol; Drug uptake (Hepatocyte [10]): 3.4 pmol; Drug uptake (Hepatocyte [11]): 0.7 pmol; Drug uptake (Hepatocyte [12]): 0.3 pmol; Drug uptake (Hepatocyte [13]): 0.6 pmol; Drug uptake (Hepatocyte [14]): 0.9 pmol; Drug uptake (Hepatocyte [15]): 2.4 pmol; Drug uptake (Hepatocyte [16]): 13.4 pmol; Drug uptake (Hepatocyte [17]): 34.7 pmol; Drug uptake (Hepatocyte [18]): 84 pmol; Drug uptake (Hepatocyte [19]): 40.4 pmol; Drug uptake (Hepatocyte [20]): 5.6 pmol; Drug uptake (Hepatocyte [21]): 34.6 pmol; pIC50 (Hepatitis C virus): 6.22; Drug uptake (Hepatocyte [22]): 2 pmol; Drug uptake (Hepatocyte [23]): 34.3 pmol
